Reference: ChEMBL document CHEMBL1151949, “Alkaloids from the roots of Stemona aphylla” (2009)
In brackets after ≈: the same amount, converted by molar mass.

Assays:
Format in all cases: functional
[1] = test system: Candida albicans; assay: Antimicrobial activity against Candida albicans ATCC 90028 after 24 hrs by broth dilution technique; conditions: ATCC 90028, 24 h
In short: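 Broth dilution in trypticase soy broth, series from 500 to 1.95 µg/mL. Incubation at 37 °C for 24 h. MIC taken as lowest concentration with no visible growth. Amphotericin B served as antifungal positive control.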

[2] = test system: Plutella xylostella; assay: Insecticidal activity against Plutella xylostella treated as topical application
[3] = test system: Escherichia coli; assay: Antimicrobial activity against Escherichia coli ATCC 25922 after 24 hrs by broth dilution technique
In short: (§1)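 Serial dilutions in trypticase soy broth spanning 500 to 1.95 µg/mL, tested by broth dilution; tubes incubated 37 °C for 24 h. MIC taken as lowest concentration tube with no visible organism growth. Gentamycin served as antibacterial positive control.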

[4] = test system: Pseudomonas aeruginosa; assay: Antimicrobial activity against Pseudomonas aeruginosa ATCC 27853 after 24 hrs by broth dilution technique; in short: as §1
[5] = test system: Staphylococcus aureus; assay: Antimicrobial activity against Staphylococcus aureus ATCC 25923 after 24 hrs by broth dilution technique; in short: as §1

Compound: C[C@@H]1[C@H](O)[C@@H](C)/C=C/C=C/C=C/C=C/C=C/C=C/C=C/[C@H](O[C@@H]2O[C@H](C)[C@@H](O)[C@H](N)[C@@H]2O)C[C@@H]2O[C@](O)(C[C@@H](O)C[C@@H](O)[C@H](O)CC[C@@H](O)C[C@@H](O)CC(=O)O[C@H]1C)C[C@H](O)[C@H]2C(=O)O [AMPHOTERICIN B]
- MFC [1]: 0.7 µg/mL (≈ 0.758 µM)

Compound: CNC(=O)ON=C(C)SC [METHOMYL]
- LC50 [2]: 1840 µg/mL (≈ 11300 µM)

Compound: C[C@@H]1C[C@H](C[C@@H](C)[C@H]2CCCCN3CCC[C@@H]23)OC1=O [STEMAPHYLLINE]
- LC50 [2]: 1820 µg/mL (≈ 6530 µM)
- MBC ([3]; ATCC 25922, 24 h): 125 µg/mL (≈ 447 µM)
- MIC ([3]; ATCC 25922, 24 h): 62.5 µg/mL (≈ 224 µM)
- MBC ([4]; ATCC 27853, 24 h): 125 µg/mL (≈ 447 µM)
- MIC ([4]; ATCC 27853, 24 h): 62.5 µg/mL (≈ 224 µM)
- MFC [1]: 125 µg/mL (≈ 447 µM)
- MIC [1]: 125 µg/mL (≈ 447 µM)
- MBC ([5]; ATCC 25923, 24 h): 250 µg/mL (≈ 895 µM)
- MIC ([5]; ATCC 25923, 24 h): 125 µg/mL (≈ 447 µM)

Compound: GENTAMICIN
- MBC [3]: 5.62 µg/mL
- MIC [3]: 5.62 µg/mL
- MBC [4]: 1.46 µg/mL
- MIC [4]: 0.35 µg/mL
- MBC [5]: 22.5 µg/mL
- MIC [5]: 5.62 µg/mL
